ChEMBL document CHEMBL5653631, “A Potent and Selective ULK1 Inhibitor Suppresses Autophagy and Sensitizes Cancer Cells to Nutrient Stress” (iScience, 2018)
Each block holds one compound with its values, some of them ahead of it.

How the values were obtained:
[1] = target: T1, Testis-specific serine/threonine-protein kinase 3 (Homo sapiens) (UniProt Q96PN8); test: Inhibition of human recombinant TSSK3 at 500 nM in presence of ATP by radiometric assay relative to control
T1 sequence (whole entry): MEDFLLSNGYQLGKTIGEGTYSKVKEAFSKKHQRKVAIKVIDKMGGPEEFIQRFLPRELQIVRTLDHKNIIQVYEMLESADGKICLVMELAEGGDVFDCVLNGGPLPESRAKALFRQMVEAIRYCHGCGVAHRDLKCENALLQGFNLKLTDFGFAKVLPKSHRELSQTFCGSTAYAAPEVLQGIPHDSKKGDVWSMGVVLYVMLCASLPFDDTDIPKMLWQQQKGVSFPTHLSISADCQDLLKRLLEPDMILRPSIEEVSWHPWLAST

[2] = target: Protein-tyrosine kinase 6 (Homo sapiens) (UniProt Q13882); test: Inhibition of human recombinant BRK at 500 nM in presence of ATP by radiometric assay relative to control
Summary of the method: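 Part of a radiometric in vitro activity panel of 327 recombinant human kinases. Each kinase was tested in duplicate at one inhibitor concentration. Activity remaining was expressed as a percentage of the vehicle control, and percent inhibition was taken as 100 minus that value.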

[3] = target: Vascular endothelial growth factor receptor 1 (Homo sapiens) (UniProt P17948); test: Inhibition of human recombinant FLT1 at 500 nM related to control ULK1
[4] = target: Serine/threonine-protein kinase PRP4 homolog (Homo sapiens) (UniProt Q13523); test: Inhibition of human recombinant PRP4 at 40 nM related to control ULK1
[5] = target: T2, Mitogen-activated protein kinase kinase kinase 7 (Homo sapiens) (UniProt O43318); test: Inhibition of human recombinant TAK1 at 40 nM related to control ULK1
T2 sequence (whole entry): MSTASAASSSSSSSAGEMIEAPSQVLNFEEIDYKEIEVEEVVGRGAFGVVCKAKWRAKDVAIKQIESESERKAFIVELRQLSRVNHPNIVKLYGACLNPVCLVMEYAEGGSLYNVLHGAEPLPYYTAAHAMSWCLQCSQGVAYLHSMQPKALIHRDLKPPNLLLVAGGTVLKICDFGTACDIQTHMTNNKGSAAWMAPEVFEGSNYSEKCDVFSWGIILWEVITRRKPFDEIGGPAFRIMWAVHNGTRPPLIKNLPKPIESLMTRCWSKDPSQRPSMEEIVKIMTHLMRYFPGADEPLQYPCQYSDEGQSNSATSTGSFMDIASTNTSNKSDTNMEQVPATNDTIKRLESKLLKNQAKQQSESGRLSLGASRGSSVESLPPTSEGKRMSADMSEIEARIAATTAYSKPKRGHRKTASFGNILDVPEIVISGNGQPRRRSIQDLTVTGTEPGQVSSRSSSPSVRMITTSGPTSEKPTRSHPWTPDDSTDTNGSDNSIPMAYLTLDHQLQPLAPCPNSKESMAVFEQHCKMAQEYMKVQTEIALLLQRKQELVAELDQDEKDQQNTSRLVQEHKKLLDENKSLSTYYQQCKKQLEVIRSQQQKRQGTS

[6] = target: Serine/threonine-protein kinase pim-1 (Homo sapiens) (UniProt P11309); test: Inhibition of human recombinant PIM1 at 15 nM related to control ULK1
[7] = target: Focal adhesion kinase 1 (Homo sapiens) (UniProt Q05397); test: Inhibition of human recombinant FAK at 15 nM related to control ULK1
[8] = target: Serine/threonine-protein kinase SIK1 (Homo sapiens) (UniProt P57059); test: Inhibition of human recombinant SIK at 15 nM in presence of ATP by radiometric assay relative to control
[9] = target: T3, Inhibitor of nuclear factor kappa-B kinase subunit epsilon (Homo sapiens) (UniProt Q14164); test: Inhibition of human recombinant IKKe at 15 nM related to control ULK1
T3 sequence (whole entry): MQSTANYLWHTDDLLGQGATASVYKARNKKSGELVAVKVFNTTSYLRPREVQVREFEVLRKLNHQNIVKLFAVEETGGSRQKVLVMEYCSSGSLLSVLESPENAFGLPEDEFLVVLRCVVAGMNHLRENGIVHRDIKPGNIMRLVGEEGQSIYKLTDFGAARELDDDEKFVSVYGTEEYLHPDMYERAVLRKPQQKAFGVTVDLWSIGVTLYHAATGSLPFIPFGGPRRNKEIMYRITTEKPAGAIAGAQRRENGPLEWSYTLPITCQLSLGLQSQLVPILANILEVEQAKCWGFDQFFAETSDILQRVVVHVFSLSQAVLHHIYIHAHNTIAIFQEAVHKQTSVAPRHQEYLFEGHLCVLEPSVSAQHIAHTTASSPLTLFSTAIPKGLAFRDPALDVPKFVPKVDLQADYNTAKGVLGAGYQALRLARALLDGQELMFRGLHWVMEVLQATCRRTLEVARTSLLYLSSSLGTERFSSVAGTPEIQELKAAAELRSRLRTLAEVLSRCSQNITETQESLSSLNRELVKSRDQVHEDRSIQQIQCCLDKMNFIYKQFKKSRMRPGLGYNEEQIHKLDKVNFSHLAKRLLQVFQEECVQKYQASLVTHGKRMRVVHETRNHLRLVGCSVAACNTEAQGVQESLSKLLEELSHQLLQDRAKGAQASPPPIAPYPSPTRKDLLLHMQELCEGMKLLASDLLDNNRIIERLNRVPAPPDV

[10] = target: Fibroblast growth factor receptor 4 (Homo sapiens) (UniProt P22455); test: Inhibition of human recombinant FGFR4 at 15 nM related to control ULK1
[11] = target: Serine/threonine-protein kinase PAK 5 (Homo sapiens) (UniProt Q9P286); test: Inhibition of human recombinant PAK5 at 15 nM in presence of ATP by radiometric assay relative to control
[12] = target: T4, Serine/threonine-protein kinase Sgk2 (Homo sapiens) (UniProt Q9HBY8); test: Inhibition of human recombinant SGK2 at 15 nM in presence of ATP by radiometric assay relative to control
T4 sequence (whole entry): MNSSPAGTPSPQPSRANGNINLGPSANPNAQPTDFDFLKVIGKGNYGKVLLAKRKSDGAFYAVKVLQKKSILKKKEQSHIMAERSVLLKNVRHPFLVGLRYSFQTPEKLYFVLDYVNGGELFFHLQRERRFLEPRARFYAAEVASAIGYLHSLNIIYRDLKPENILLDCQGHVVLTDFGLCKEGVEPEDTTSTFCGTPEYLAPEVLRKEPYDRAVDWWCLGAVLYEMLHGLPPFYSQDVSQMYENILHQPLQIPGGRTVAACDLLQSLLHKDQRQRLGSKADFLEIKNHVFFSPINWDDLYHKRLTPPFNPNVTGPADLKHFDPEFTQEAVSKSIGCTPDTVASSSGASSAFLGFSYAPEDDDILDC

Sequence of Vascular endothelial growth factor receptor 1 (Homo sapiens) (P17948 whole entry): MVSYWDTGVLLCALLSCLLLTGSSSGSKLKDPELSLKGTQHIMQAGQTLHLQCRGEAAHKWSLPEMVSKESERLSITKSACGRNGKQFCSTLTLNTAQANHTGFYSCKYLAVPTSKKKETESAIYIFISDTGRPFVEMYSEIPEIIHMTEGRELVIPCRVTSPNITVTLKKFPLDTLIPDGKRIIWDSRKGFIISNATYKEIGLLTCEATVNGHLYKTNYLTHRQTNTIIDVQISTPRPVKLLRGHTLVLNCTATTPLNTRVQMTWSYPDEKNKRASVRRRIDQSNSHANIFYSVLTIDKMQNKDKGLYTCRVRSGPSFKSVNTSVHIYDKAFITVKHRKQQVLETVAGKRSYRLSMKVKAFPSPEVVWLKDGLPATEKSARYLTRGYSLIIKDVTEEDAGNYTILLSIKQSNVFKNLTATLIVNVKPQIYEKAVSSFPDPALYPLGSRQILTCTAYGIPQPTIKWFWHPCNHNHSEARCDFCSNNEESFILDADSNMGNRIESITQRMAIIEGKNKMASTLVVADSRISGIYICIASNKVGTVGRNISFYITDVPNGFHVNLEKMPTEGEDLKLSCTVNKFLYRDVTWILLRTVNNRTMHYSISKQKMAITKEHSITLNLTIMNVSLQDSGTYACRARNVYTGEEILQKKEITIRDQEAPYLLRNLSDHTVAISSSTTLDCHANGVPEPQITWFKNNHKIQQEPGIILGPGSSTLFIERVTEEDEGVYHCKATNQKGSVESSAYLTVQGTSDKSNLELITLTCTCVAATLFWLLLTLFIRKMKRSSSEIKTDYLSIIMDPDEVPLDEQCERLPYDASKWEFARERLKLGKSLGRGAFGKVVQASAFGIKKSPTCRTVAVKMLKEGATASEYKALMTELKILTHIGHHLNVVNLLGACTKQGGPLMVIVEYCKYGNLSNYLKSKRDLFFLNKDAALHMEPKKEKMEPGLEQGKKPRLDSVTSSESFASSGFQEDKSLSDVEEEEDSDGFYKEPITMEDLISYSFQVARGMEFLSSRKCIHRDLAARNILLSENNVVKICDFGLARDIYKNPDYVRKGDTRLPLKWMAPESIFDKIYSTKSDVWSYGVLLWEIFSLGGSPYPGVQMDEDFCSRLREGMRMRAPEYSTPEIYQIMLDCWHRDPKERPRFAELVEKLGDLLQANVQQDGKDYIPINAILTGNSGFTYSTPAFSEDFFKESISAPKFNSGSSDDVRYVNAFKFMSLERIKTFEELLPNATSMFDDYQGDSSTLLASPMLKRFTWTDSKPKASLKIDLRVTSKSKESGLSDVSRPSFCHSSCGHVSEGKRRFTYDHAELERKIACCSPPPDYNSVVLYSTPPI
Sequence of Serine/threonine-protein kinase PAK 5 (Homo sapiens) (Q9P286 whole entry, looked up): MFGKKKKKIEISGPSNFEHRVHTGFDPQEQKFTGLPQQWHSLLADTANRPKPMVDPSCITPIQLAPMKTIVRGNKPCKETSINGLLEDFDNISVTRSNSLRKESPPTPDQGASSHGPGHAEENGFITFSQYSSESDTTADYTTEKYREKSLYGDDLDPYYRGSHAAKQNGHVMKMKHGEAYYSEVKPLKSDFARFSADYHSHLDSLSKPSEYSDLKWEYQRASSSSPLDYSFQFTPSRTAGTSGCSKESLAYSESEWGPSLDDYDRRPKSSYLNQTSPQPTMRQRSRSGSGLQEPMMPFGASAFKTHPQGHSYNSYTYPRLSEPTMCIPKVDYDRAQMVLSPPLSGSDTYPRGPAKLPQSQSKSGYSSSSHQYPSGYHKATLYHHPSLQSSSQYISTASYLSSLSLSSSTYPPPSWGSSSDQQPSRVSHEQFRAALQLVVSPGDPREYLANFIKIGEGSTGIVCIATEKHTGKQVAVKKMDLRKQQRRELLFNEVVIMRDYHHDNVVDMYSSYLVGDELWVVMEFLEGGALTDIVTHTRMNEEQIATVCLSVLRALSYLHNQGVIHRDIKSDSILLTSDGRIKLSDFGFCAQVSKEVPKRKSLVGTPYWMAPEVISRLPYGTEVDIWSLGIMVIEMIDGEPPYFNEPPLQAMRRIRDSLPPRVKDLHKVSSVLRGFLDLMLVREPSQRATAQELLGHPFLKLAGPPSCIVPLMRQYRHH
Sequence of Serine/threonine-protein kinase PRP4 homolog (Homo sapiens) (Q13523 whole entry): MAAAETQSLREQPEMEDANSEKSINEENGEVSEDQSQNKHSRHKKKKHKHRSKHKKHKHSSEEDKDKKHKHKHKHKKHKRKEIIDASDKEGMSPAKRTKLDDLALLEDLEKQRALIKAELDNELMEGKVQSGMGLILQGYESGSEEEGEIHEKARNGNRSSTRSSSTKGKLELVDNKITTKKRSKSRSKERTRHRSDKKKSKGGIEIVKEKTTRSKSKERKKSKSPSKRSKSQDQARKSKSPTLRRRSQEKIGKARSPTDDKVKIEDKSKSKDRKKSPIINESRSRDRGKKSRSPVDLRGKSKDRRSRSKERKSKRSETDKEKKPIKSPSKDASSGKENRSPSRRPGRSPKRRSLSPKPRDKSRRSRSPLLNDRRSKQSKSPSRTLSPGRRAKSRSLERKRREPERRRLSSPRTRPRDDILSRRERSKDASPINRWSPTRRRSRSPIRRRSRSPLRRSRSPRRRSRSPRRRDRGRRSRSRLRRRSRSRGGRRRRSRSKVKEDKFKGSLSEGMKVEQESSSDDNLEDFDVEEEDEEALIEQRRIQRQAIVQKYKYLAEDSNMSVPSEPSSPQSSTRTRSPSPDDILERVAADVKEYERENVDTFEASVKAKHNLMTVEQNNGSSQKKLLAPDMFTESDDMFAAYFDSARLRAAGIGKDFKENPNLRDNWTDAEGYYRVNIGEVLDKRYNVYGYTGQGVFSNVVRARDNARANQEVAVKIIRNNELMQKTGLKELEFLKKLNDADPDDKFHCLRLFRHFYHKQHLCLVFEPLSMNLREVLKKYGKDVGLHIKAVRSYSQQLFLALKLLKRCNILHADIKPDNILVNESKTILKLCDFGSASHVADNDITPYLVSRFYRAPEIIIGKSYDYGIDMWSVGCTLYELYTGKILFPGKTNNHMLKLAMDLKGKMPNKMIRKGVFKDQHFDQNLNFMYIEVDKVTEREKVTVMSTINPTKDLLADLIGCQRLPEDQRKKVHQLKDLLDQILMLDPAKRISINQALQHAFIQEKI
Sequence of Protein-tyrosine kinase 6 (Homo sapiens) (Q13882 whole entry, looked up): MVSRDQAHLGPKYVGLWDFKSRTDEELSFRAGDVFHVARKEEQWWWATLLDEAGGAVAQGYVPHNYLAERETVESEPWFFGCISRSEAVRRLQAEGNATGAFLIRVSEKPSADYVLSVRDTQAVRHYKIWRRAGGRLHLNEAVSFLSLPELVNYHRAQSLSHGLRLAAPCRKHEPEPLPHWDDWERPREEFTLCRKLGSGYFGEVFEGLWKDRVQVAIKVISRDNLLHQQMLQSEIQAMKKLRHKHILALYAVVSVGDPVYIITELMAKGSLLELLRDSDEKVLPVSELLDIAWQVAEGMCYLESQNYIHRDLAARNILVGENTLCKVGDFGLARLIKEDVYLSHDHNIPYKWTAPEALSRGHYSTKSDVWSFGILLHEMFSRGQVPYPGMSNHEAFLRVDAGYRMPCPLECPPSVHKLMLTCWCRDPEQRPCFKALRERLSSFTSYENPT
Sequence of Serine/threonine-protein kinase pim-1 (Homo sapiens) (P11309 whole entry, looked up): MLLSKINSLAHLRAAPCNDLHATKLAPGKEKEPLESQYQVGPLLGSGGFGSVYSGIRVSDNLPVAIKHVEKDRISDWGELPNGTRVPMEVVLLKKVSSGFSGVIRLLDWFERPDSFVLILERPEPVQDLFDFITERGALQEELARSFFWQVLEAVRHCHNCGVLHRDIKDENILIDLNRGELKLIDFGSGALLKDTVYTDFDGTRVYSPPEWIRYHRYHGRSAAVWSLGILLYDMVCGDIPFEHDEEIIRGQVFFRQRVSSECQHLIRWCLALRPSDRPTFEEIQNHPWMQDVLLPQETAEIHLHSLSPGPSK
Sequence of Serine/threonine-protein kinase SIK1 (Homo sapiens) (P57059 whole entry): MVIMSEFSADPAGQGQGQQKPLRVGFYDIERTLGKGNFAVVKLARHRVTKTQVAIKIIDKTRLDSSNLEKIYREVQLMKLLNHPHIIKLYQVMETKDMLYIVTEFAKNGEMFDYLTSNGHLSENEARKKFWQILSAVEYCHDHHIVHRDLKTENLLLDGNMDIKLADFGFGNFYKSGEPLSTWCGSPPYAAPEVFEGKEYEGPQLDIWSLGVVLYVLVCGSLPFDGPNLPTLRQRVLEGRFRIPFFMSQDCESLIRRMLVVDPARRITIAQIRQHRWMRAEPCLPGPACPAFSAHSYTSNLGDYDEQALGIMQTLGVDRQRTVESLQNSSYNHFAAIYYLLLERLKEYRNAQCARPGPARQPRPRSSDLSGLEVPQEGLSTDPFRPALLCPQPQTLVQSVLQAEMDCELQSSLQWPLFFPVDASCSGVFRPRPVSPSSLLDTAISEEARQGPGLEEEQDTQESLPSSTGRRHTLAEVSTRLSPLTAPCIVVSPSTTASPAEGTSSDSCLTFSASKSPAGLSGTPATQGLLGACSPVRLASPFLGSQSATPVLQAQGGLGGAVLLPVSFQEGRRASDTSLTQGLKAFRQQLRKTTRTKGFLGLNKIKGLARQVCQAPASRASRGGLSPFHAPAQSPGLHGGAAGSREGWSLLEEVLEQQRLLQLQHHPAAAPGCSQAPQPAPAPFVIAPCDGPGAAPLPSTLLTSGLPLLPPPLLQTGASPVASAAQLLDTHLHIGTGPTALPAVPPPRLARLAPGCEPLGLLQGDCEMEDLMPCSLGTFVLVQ

inhibition [1]: 0% | inhibition [2]: 2% | fold change (FC) [3]: 0.03
SMILES: CNC(=O)c1ccccc1Oc1nc(Nc2cc(OC)c(OC)c(OC)c2)ncc1Br

fold change (FC) [4]: 0.08 | fold change (FC) [5]: 0
SMILES: O=C(N[C@@H](C1CC1)C(F)(F)F)c1cc(-c2cnn3cc(-c4ccc(F)cc4)cnc23)cs1

fold change (FC) [6]: 0.16 | fold change (FC) [7]: 0 | inhibition [8]: 74% | fold change (FC) [9]: 0.85 | fold change (FC) [10]: 0 | inhibition [11]: 0% | inhibition [12]: 0%
SMILES: CC(C)[C@H](NC(=O)c1cc(-c2cnn3cc(-c4ccc(OCCN5CCCCC5)cc4)cnc23)cs1)C(F)(F)F
